Entries after “also recorded” stand apart in the source; their conditions may differ.
Columns and labels:
ABHD12 [1] = biological target: T1, ABHD12 (Mus musculus, UniProt Q99LR1); experiment: gel-based ABPP of mouse brain membrane proteome using the JJH350 probe; assay type: biochemical; conditions: for ABHD12 inhibitory activity, gel-based ABPP: JJH350 probe, SAR statements; for lower potency of regioisomers: relative to 39
T1 sequence (Q99LR1 1-398): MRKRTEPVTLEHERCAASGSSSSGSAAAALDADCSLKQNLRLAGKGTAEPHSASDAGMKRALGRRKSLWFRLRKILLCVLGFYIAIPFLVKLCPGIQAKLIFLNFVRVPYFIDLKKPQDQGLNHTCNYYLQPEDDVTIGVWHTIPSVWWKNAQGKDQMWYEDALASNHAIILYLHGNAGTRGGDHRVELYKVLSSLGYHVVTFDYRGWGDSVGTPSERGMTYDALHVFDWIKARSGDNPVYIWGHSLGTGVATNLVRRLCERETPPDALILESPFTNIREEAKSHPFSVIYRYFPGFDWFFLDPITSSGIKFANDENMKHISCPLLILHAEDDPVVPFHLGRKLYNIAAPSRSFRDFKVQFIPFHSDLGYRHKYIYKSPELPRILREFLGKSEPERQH
Method in brief: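 Mouse brain was dounce-homogenized in DPBS, cleared at 1,400 × g (3 min, 4 °C) and spun at 16,000 × g (45 min, 4 °C); the membrane pellet was washed and resuspended. Proteome (1 mg/mL) was pretreated with test compound (20 min rt for (thio)ureas; 45 min 37 °C for carbamates), then labeled with JJH350 (2 μM final, 45 min, 37 °C).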

ABHD12 [2] = biological target: T1, ABHD12; experiment: gel-based competitive ABPP using the FP-Rh probe, mouse brain membrane proteome; assay type: biochemical; conditions: up to 10 μM
Method in brief: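 Mouse brain membrane fraction was prepared by dounce homogenization in DPBS, a 1,400 × g clearing spin, and a 16,000 × g spin (45 min, 4 °C). Proteome (1 mg/mL) was pretreated with test compound (20 min rt for (thio)ureas; 45 min 37 °C for carbamates), then labeled with FP-Rh (1 μM final, 45 min, 37 °C). Samples were quenched in SDS loading buffer, separated by SDS-PAGE and read by in-gel fluorescence.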

serine hydrolases = experiment: selectivity by gel-based ABPP with FP-Rh in mouse brain proteome; assay type: biochemical; conditions: FP-Rh probe
Method in brief: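 Mouse brain homogenised in DPBS and cleared at 1,400 × g. Membranes pelleted at 16,000 × g (45 min, 4 °C) and resuspended in DPBS; used at 1 mg/mL. Test compound pretreatment: (thio)ureas 20 min at room temperature, NHH-carbamates 45 min at 37 °C. FP-Rh labelling (1 μM final) 45 min at 37 °C. Readout: 10% SDS-PAGE, in-gel fluorescence, band intensities quantified.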

ABHD12 [3] = biological target: T1, ABHD12; assay type: in vivo; conditions: 30 mg/kg, i.p., mice
Method in brief: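 Test compound was suspended in EtOH/PEG40 1:1 by bath sonication, then diluted with 9 volumes of DPBS (EtOH/PEG40/DPBS 1:1:18). Freshly prepared solution was given i.p. at 10 μL/g body weight. Mice were anesthetized with isoflurane and euthanized by cervical dislocation, and tissues were harvested. Tissue membrane proteomes were labeled with JJH350 (2 μM, 45 min, 37 °C), clicked to rhodamine azide and read by in-gel fluorescence.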

ABHD12 [4] = biological target: T2, ABHD12 (Homo sapiens, UniProt Q8N2K0); assay type: biochemical; conditions: FP-Rh probe 1 μM
T2 sequence (Q8N2K0 1-398): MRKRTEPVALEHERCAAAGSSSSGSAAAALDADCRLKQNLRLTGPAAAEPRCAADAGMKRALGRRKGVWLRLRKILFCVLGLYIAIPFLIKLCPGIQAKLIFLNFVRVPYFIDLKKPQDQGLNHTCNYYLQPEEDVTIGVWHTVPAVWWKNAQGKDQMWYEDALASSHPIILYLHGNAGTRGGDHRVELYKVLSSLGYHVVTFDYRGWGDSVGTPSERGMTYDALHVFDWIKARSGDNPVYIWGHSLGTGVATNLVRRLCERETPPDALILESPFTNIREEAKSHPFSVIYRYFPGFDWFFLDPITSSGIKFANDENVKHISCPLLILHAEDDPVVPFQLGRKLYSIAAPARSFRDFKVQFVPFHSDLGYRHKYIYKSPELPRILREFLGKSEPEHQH

ABHD12 [5] = biological target: T2, ABHD12; experiment: lyso-PS hydrolysis; assay type: biochemical; conditions: 17:1 lyso-PS 100 μM
Method in brief: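 Test compound preincubated 20 min at room temperature with ABHD12-overexpressing HEK293T membrane (0.25 mg/mL) in DPBS. 17:1 lyso-PS added (100 μM final) and run 30 min at 37 °C. Quench: 2:1 CHCl3/MeOH containing 1 nmol 15:0 FFA internal standard. Organic phase analysed by LC-MS, ESI negative mode, SIM at m/z 267.20 (17:1 FFA product) and 241.20 (15:0 FFA).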

Row | Structure (SMILES) | ABHD12 inhibitory activity, gel-based ABPP (ABHD12 [1]) | other results
1 | FC(F)(F)c1cccc(N2CCC(NC(=S)Nc3cccnc3)CC2)n1 [compound 26] | first sub-micromolar inhibitors in this series | –
2 | FC(F)(F)c1cnc(N2CCC(NC(=S)Nc3cccnc3)C2)c(Cl)c1 (stereo not shown) [compound 14] | near-complete loss | –
3 | FC(F)(F)Oc1ccccc1Oc1ccnc(N2CCC(NC(=S)Nc3cccnc3)CC2)c1Cl [compound 44] | – | lower potency of regioisomers (ABHD12 [1]): 3–4 fold
4 | FC(F)(F)Oc1ccc(Oc2ccnc(N3CCC(NC(=S)Nc4cccnc4)CC3)c2Cl)cc1 [compound 39] | – | increase in ABHD12 inhibitory activity (ABHD12 [1]; compared to 28 or 38): > 10 fold
5 | FC(F)(F)c1cnc(N2CCC(NC(=S)Nc3ccccc3)CC2)c(Cl)c1 [compound 12] | retained some ABHD12 inhibitory activity, albeit slightly lower than that of DO130 | –
6 | FC(F)(F)c1cnc(N2C3CCC2CC(NC(=S)Nc2cccnc2)C3)c(Cl)c1 (stereo not shown) [compound 21] | impaired ABHD12 activity relative to DO130 | –
7 | CN(C(=S)Nc1cccnc1)C1CCN(c2ncc(C(F)(F)F)cc2Cl)CC1 [compound 20] | weakened ABHD12 activity | –
8 | FC(F)(F)Oc1cccc(Oc2ccnc(N3CCC(NC(=S)Nc4cccnc4)CC3)c2Cl)c1 [compound 43] | – | lower potency of regioisomers (ABHD12 [1]): 3–4 fold
9 | S=C(Nc1cccnc1)NC1CCN(c2cc(Cl)ccn2)CC1 [compound 30] | – | decrease in ABHD12 inhibitory activity on substituting the 4-CF3 group (ABHD12 [1]; relative to the 4-CF3 analogue): ~ 3 fold
10 | COc1ccc(N2CCN(C(=O)ON3C(=O)C4CN(Cc5ccc(Oc6ccccc6)cc5)CCN4C3=O)CC2)cc1 (stereo not shown) [ABC34] | – | ABHD12 activity (ABHD12 [2]): negligible ABHD12 activity up to 10 μM
11 | COc1ccc(N2CCN(C(=O)ON3C(=O)C4CN(C(=O)c5ccc(Oc6ccccc6)cc5)CCN4C3=O)CC2)cc1 (stereo not shown) [JJH329, 1,3-Dioxo-7-(4-phenoxybenzoyl)hexahydroimidazo[1,5-a]pyrazine-2(3H)-yl 4-(4-methoxyphenyl)piperazine-1-carboxylate] | – | selectivity / off-targets among serine hydrolases (serine hydrolases): ABHD6 was observed as the only off-target; in vivo inhibition of ABHD12 (ABHD12 [3]): only marginal inhibition of ABHD12
12 | COc1ccc(NC(=S)NC2CCN(c3ncc(C(F)(F)F)cc3Cl)CC2)cn1 [compound 9, N-{6-(methoxy)Pyridin-3-yl}-N’-[1-{3-chloro-5-(trifluoromethyl)pyridin-2-yl}piperidin-4-yl]thiourea] | diminished potency towards ABHD12 | –
13 | FC(F)(F)c1cnc(N2CCC(NC(=S)Nc3cccnc3)CC2)c(Cl)c1 [DO130] | ABHD12 inhibitory activity as commercial AW01275 | time-dependent inhibition of ABHD12 (ABHD12 [4]): did not show time-dependent inhibition of ABHD12
14 | O=C(Nc1cccnc1)NC1CCN(c2ncc(C(F)(F)F)cc2Cl)CC1 [compound 8] | substantial loss in activity | –
15 | FC(F)(F)c1ccnc(N2CCC(NC(=S)Nc3cccnc3)CC2)c1 [compound 24] | first sub-micromolar inhibitors in this series | –
16 | Cc1cnc(N2CCN(NC(=S)Nc3cccnc3)CC2)c(Cl)c1 [DO127] | did not show any ABHD12 inhibitory activity | ABHD12 inhibitory activity, lyso-PS substrate assay (ABHD12 [5]): did not show any ABHD12 inhibitory activity
17 | FC(F)(F)c1cnc(N2CCC(NC(=S)Nc3cnc4ccccc4c3)CC2)c(Cl)c1 [compound 10] | diminished potency towards ABHD12 | –
18 | FC(F)(F)c1cnc(N2CCC(NC(=S)N3CCCc4ccccc43)CC2)c(Cl)c1 [compound 11] | diminished potency towards ABHD12 | –
19 | FC(F)(F)c1cnc(N2CCCC(NC(=S)Nc3cccnc3)C2)c(Cl)c1 (stereo not shown) [compound 13, N-3-Pyridyl-N’-[1-{3-chloro-5-(trifluoromethyl)pyridin-2-yl}piperidin-3-yl]thiourea] | abolished ABHD12 inhibitory activity; also recorded: dramatically reduced ABHD12 inhibitory activity | –
20 | FC(F)(F)Oc1ccc(Oc2ccnc(N3CCCC(NC(=S)Nc4cccnc4)C3)c2Cl)c(Cl)c1 (racemic) [(S,R)-DO271] | – | reduction in potency for ABHD12 inhibition (ABHD12 [1]; compared to DO264): ~ 10,000 fold

More lines, main results first:

Row | ABHD12 inhibitory activity, gel-based ABPP (ABHD12 [1]) | Structure (SMILES) | other results
21 | substantial reductions | FC(F)(F)c1cnc(N2CCCC(NC(=S)Nc3cccnc3)CC2)c(Cl)c1 (stereo not shown) [compound 15] | –
22 | reduced ABHD12 inhibitory activity | FC(F)(F)Oc1ccc(Oc2ccnc(N3CCC(NC(=S)Nc4cccnc4)CC3)c2C(F)(F)F)cc1 [compound 42] | –
23 | even more deleterious effect | COc1ccnc(N2CCC(NC(=S)Nc3cccnc3)CC2)c1 [compound 31] | –
24 | did not alter potency | Cc1c(Oc2ccc(OC(F)(F)F)cc2)ccnc1N1CCC(NC(=S)Nc2cccnc2)CC1 [compound 40, N-3-Pyridyl-N’-(1-[3-methyl-4-{4-(trifluoromethoxy)phenoxy}pyridine-2-yl]piperidin-4-yl)thiourea] | –
25 | only a small loss in potency | FC(F)(F)c1ccc(N2CCC(NC(=S)Nc3cccnc3)CC2)nc1 [compound 23] | –
26 | exhibited ABHD12 inhibitory activity | Cc1cnc(N2CCC(NC(=S)Nc3cccnc3)CC2)c(Cl)c1 [DO129, N-3-Pyridyl-N’-[1-{3-chloro-5-(methyl)pyridin-2-yl}piperidin-4-yl]thiourea] | –
27 | reduced ABHD12 inhibitory activity | N#Cc1c(Oc2ccc(OC(F)(F)F)cc2)ccnc1N1CCC(NC(=S)Nc2cccnc2)CC1 [compound 41] | –
28 | increased potency | Fc1ccc(Oc2ccnc(N3CCC(NC(=S)Nc4cccnc4)CC3)c2)cc1 [compound 37] | –
29 | abolished ABHD12 activity up to 5 μM | S=C(Nc1cccnc1)NC1CCN(c2ncccc2Cl)CC1 [compound 22] | –
30 | less active than (R)-DO271 | FC(F)(F)Oc1ccc(Oc2ccnc(N3CCC[C@H](NC(=S)Nc4cccnc4)C3)c2Cl)c(Cl)c1 [(S)-DO271] | –
31 | increased potency | FC(F)(F)Oc1ccc(Oc2ccnc(N3CCC(NC(=S)Nc4cccnc4)CC3)c2)cc1 [compound 38] | –
